This note sets out measurements from ChEMBL document CHEMBL1134553 (J Med Chem, 2001).

Where only a bound is given, the exact number is not on record here.

Monoamine transporters; serotonin & dopamine (Homo sapiens), sequence (P31645 whole entry, looked up): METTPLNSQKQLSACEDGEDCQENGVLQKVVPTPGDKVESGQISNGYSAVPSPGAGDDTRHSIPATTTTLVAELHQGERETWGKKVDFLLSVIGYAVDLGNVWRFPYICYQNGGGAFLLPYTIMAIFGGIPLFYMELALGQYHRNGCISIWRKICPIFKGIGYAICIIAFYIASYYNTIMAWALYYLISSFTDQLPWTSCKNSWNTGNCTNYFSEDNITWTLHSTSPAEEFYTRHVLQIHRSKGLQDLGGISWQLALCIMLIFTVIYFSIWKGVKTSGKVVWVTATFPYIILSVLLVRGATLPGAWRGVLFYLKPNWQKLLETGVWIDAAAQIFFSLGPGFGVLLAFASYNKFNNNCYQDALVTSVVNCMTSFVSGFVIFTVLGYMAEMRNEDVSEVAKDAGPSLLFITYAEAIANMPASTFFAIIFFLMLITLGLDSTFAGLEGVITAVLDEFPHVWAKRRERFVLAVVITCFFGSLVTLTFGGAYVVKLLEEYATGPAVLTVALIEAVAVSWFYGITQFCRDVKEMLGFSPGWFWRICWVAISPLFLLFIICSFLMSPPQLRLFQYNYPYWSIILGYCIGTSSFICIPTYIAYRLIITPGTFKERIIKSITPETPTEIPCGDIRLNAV
Monoamine transporters; serotonin & dopamine (Homo sapiens), sequence (Q01959 whole entry, looked up): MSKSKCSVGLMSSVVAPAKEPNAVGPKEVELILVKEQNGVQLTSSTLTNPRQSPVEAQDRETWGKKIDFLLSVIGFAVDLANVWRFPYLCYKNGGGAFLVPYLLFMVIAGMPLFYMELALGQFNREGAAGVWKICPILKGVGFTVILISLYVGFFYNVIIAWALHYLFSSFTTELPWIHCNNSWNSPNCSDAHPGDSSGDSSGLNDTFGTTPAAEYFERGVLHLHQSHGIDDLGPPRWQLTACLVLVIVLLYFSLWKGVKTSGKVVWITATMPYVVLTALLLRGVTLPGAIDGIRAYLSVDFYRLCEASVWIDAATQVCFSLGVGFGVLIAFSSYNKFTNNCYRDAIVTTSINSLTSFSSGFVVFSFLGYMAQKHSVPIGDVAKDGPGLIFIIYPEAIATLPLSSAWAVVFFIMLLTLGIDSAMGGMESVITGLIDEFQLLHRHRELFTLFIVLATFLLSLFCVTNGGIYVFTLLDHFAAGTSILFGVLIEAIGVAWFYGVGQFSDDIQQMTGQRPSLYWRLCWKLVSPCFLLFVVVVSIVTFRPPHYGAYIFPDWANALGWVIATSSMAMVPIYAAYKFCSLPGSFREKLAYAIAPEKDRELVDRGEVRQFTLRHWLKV

In the first test the target is T1, Sodium-dependent serotonin transporter (Homo sapiens, UniProt P31645). Kind of test: Inhibition of [3H]-citalopram binding to the serotonin transporter in rhesus (Macaca mulatta) or cynomolgus monkey (Macaca fascicularis) caudate-putamen. The class given is tissue-based, Cercopithecidae.
T1 sequence (P31645 whole entry): as the sequence (P31645 whole entry, looked up) above
Conditions: not given; call rule not given here
The method in brief:
(§1)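 Caudate-putamen membranes homogenised in ice-cold 50 mM Tris·HCl (pH 7.4), spun at 38000g for 20 min, washed twice. Assay at 4 mg original wet tissue/mL with 1 nM [3H]citalopram in 50 mM Tris·HCl pH 7.4 plus 100 mM NaCl. Incubated 2 h at 0-4 °C, then filtered on polyethyleneimine-soaked GF/B and counted by scintillation. Nonspecific binding defined with 10 µM fluoxetine. IC50 by EBDA; triplicates, 2-3 brains.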
Usually IC50 stands for the concentration that inhibits the measured activity by half. Turning to `COC(=O)[C@@H]1C2CC[C@H](C[C@@H]1c1ccccc1)N2C.Cl`, the IC50 result is listed as “Not Active”.

For the next test, the target named is T1, Sodium-dependent serotonin transporter. Briefly: Inhibition of [3H]citalopram binding to the serotonin transporter in rhesus (Macaca mulatta) or cynomolgus monkey (Macaca fascicularis) caudate-putamen. The settings on record: target entry is the homologue from another species. The class given is tissue-based, Cercopithecidae. The procedure, abridged:
as §1
The compound `COC(=O)[C@H]1C2C(=O)CC(C[C@H]1c1ccc(Cl)c(Cl)c1)N2C` (some centres not stated) showed an IC50 of 7040 nM.

Take `COC(=O)C1=C(c2ccc(F)cc2)CC2C[C@@H](O)C1N2C` (some centres not stated): the IC50 was more than 10000 nM.

The compound `COC(=O)C1C(OC(c2ccc(F)cc2)c2ccc(F)cc2)CC2C[C@@H](O)C1N2C` (some centres not stated) registered an IC50 of 9560 nM.

`COC(=O)C1=C(c2ccc3ccccc3c2)CC2[C@@H](O)CC1N2C` (some centres not stated) came in with an IC50 of 260 nM.

For `COC(=O)C1=C(c2ccc(F)cc2)CC2[C@@H](O)CC1N2C` (some centres not stated), the IC50 is more than 20000 nM.

Compound `COC(=O)C1=C(c2ccc3ccccc3c2)CC2C[C@@H](O)C1N2C` (some centres not stated) had a half-maximal inhibitory concentration (IC50) of 677 nM.

For the compound `COC(=O)C1=C(c2ccc(Cl)c(Cl)c2)CC2[C@@H](O)CC1N2C` (some centres not stated), the IC50 came to 3320 nM.

For the compound `COC(=O)C1=C(c2ccc(Cl)c(Cl)c2)CC2C[C@H](O)[C@H]1N2C`, the half-inhibitory concentration (IC50) was determined as 1590 nM.

The compound `COC(=O)[C@@H]1C(c2ccc(Cl)c(Cl)c2)C[C@H]2C[C@@H](O)C1N2C` (some centres not stated) came in with a half-maximal inhibitory concentration (IC50) of 1220 nM.

Consider `COC(=O)C1=C(c2ccc(Cl)c(Cl)c2)C[C@H]2C[C@@H](O)C1N2C`, for which the IC50 was 5370 nM.

The compound `COC(=O)C1=C(c2ccc(Cl)c(Cl)c2)CC2C[C@@H](O)C1N2C` (some centres not stated) showed an IC50 of more than 6000 nM.

In the case of `COC(=O)C1C(c2ccc(Cl)c(Cl)c2)CC2[C@H](O)CC1N2C` (some centres not stated), the IC50 was 10700 nM.

In the case of `COC(=O)C1C(c2ccc(Cl)c(Cl)c2)CC2C[C@H](O)C1N2C` (some centres not stated), the IC50 worked out at 991 nM.

`COC(=O)C1=C(c2ccccc2)CC2CCC1N2C` (configuration not stated) had an IC50 of 28600 nM.

In turn, `COC(=O)C1=C(c2ccccc2)CC2C[C@@H](O)C1N2C` (some centres not stated) displayed an IC50 of more than 10000 nM.

Turning to `COC(=O)C1=C(c2ccccc2)CC2[C@@H](O)CC1N2C` (some centres not stated), the IC50 was more than 100000 nM.

Compound `COC(=O)C1C(OC(c2ccc(F)cc2)c2ccc(F)cc2)CC2[C@@H](O)CC1N2C` (some centres not stated) returned a concentration for half-maximal inhibition (IC50) of 4850 nM.

Regarding `COC(=O)C1C(c2ccc(Cl)c(Cl)c2)C[C@H]2C[C@@H](O)C1N2C` (some centres not stated), the IC50 turned out to be 15 nM.

In turn, `COC(=O)C1C(c2ccc(Cl)c(Cl)c2)CC2[C@@H](O)CC1N2C` (stereo in doubt; 14a) [listing 1 of 2 here] came in with an IC50 of 166 nM.

Regarding `COC(=O)C1C(c2ccc3ccccc3c2)CC2[C@@H](O)CC1N2C` (stereo in doubt; 14b) [listing 1 of 2 here], the IC50 worked out at 34.2 nM.

Compound `COC(=O)C1C(c2ccc(F)cc2)CC2[C@@H](O)CC1N2C` (stereo in doubt; 14c) [listing 1 of 2 here] registered an IC50 of more than 20000 nM.

In turn, `COC(=O)C1C(c2ccccc2)CC2[C@@H](O)CC1N2C` (stereo in doubt; 14d) [listing 1 of 2 here] had an IC50 of 88000 nM.

In turn, `COC(=O)C1C(c2ccc(Cl)c(Cl)c2)CC2C[C@@H](O)C1N2C` (stereo in doubt; 15a) [listing 1 of 2 here] yielded an IC50 of 27.7 nM.

The compound `COC(=O)C1C(c2ccc3ccccc3c2)CC2C[C@@H](O)C1N2C` (stereo in doubt; 15b) [listing 1 of 2 here] gave an IC50 of 5.57 nM.

For the compound `COC(=O)C1C(c2ccc(F)cc2)CC2C[C@@H](O)C1N2C` (stereo in doubt; 15c) [listing 1 of 2 here], the IC50 was more than 10000 nM.

With `COC(=O)C1C(c2ccccc2)CC2C[C@@H](O)C1N2C` (stereo in doubt; 15d) [listing 1 of 2 here], the IC50 was more than 10000 nM.

`COC(=O)[C@H]1[C@@H](c2ccc(F)cc2)C[C@H]2CC[C@H]1N2C` (stereo in doubt; 16c) showed an IC50 of 1130 nM.

`COC(=O)C1C(c2ccc(Cl)c(Cl)c2)CC2[C@@H](O)CC1N2C` (stereo in doubt; 17a) [listing 1 of 2 here]: the IC50 turned out to be 1450 nM.

`COC(=O)C1C(c2ccc3ccccc3c2)CC2[C@@H](O)CC1N2C` (stereo in doubt; 17b) [listing 1 of 2 here] had a half-maximal inhibitory concentration (IC50) of 180 nM.

`COC(=O)C1C(c2ccc(F)cc2)CC2[C@@H](O)CC1N2C` (stereo in doubt; 17c) [listing 1 of 2 here] registered a half-maximal inhibitory concentration (IC50) of 5820 nM.

Compound `COC(=O)C1C(c2ccccc2)CC2[C@@H](O)CC1N2C` (stereo in doubt; 17d) [listing 1 of 2 here] yielded a half-inhibitory concentration (IC50) of more than 10000 nM.

As to `COC(=O)C1C(c2ccc(Cl)c(Cl)c2)CC2C[C@@H](O)C1N2C` (stereo in doubt; 18a) [listing 1 of 2 here], the IC50 is 1390 nM.

`COC(=O)C1C(c2ccc3ccccc3c2)CC2C[C@@H](O)C1N2C` (stereo in doubt; 18b) [listing 1 of 2 here]: the concentration for half-maximal inhibition (IC50) is 94 nM.

On to `COC(=O)C1C(c2ccc(F)cc2)CC2C[C@@H](O)C1N2C` (stereo in doubt; 18c) [listing 1 of 2 here], for which the IC50 is more than 20000 nM.

The compound `COC(=O)C1C(c2ccccc2)CC2C[C@@H](O)C1N2C` (stereo in doubt; 18d) [listing 1 of 2 here] returned an IC50 of more than 100000 nM.

Regarding `COC(=O)C1C(c2ccc(Cl)c(Cl)c2)CC2C[C@@H](O)C1N2C` (stereo in doubt; 33), the IC50 came out at 533 nM.

For the compound `COC(=O)C1C(c2ccccc2)CC2[C@@H](O)CC1N2C` (stereo in doubt; 34), the IC50 was more than 20000 nM.

Regarding `COC(=O)[C@H]1C(c2ccc(Cl)c(Cl)c2)CC2C[C@@H](O)[C@H]1N2C` (stereo in doubt; (1R)-15a) [listing 1 of 2 here], the 50% inhibitory concentration (IC50) was found to be 139 nM.

As for `COC(=O)[C@H]1C(c2ccc(Cl)c(Cl)c2)CC2C[C@@H](O)[C@H]1N2C` (stereo in doubt; (1R)-18a) [listing 1 of 2 here], the IC50 stood at 5300 nM.

Another test concerns the target Monoamine transporters; serotonin & dopamine (Homo sapiens) (UniProt P31645+Q01959). Kind of test: SERT/DAT ratio of the compound. The class given is protein assay.
Conditions: not given
Turning to `COC(=O)C1=C(c2ccc(F)cc2)CC2C[C@@H](O)C1N2C` (some centres not stated), the Ratio is 1.

`COC(=O)C1=C(c2ccc3ccccc3c2)CC2[C@@H](O)CC1N2C` (some centres not stated): the Ratio worked out at 1.

Consider `COC(=O)C1=C(c2ccc(F)cc2)CC2[C@@H](O)CC1N2C` (some centres not stated), for which the Ratio is 1.

Regarding `COC(=O)C1=C(c2ccc3ccccc3c2)CC2C[C@@H](O)C1N2C` (some centres not stated), the Ratio was found to be 15.

Turning to `COC(=O)C1=C(c2ccc(Cl)c(Cl)c2)CC2[C@@H](O)CC1N2C` (some centres not stated), the Ratio came to 60.

Regarding `COC(=O)C1=C(c2ccc(Cl)c(Cl)c2)CC2C[C@H](O)[C@H]1N2C`, the Ratio stood at 6.

On to `COC(=O)[C@@H]1C(c2ccc(Cl)c(Cl)c2)C[C@H]2C[C@@H](O)C1N2C` (some centres not stated), for which the Ratio amounted to 1610.

Regarding `COC(=O)C1=C(c2ccc(Cl)c(Cl)c2)CC2C[C@@H](O)C1N2C` (some centres not stated), the Ratio is more than 300.

With `COC(=O)C1=C(c2ccccc2)CC2CCC1N2C` (configuration not stated), the Ratio is 11.

For the compound `COC(=O)C1=C(c2ccccc2)CC2C[C@@H](O)C1N2C` (some centres not stated), the Ratio is 1.

Turning to `COC(=O)C1=C(c2ccccc2)CC2[C@@H](O)CC1N2C` (some centres not stated), the Ratio was 1.

For `COC(=O)C1C(c2ccc(Cl)c(Cl)c2)C[C@H]2C[C@@H](O)C1N2C` (some centres not stated), the Ratio was 50.

With `COC(=O)C1=C(c2ccc(Cl)c(Cl)c2)CC2CCC1N2C` (configuration not stated), the Ratio stood at 747.

With `COC(=O)C1=C(c2ccc(F)cc2)CC2CCC1N2C` (configuration not stated), the Ratio is 20.

With `COC(=O)C1=C(c2ccc3ccccc3c2)CC2CCC1N2C` (configuration not stated), the Ratio was 37.

Consider `COC(=O)C1C(c2ccc(Cl)c(Cl)c2)CC2CCC1N2C` (stereo in doubt; 13a), for which the Ratio was determined as 2.

In the case of `COC(=O)C1C(c2ccc3ccccc3c2)CC2CCC1N2C` (stereo in doubt; 13b), the Ratio came to 5.

As to `COC(=O)C1C(c2ccc(Cl)c(Cl)c2)CC2[C@@H](O)CC1N2C` (stereo in doubt; 14a) [listing 2 of 2 here], the Ratio amounted to 55.

In the case of `COC(=O)C1C(c2ccc3ccccc3c2)CC2[C@@H](O)CC1N2C` (stereo in doubt; 14b) [listing 2 of 2 here], the Ratio was found to be 4.

Consider `COC(=O)C1C(c2ccc(F)cc2)CC2[C@@H](O)CC1N2C` (stereo in doubt; 14c) [listing 2 of 2 here], for which the Ratio is more than 42.

As for `COC(=O)C1C(c2ccccc2)CC2[C@@H](O)CC1N2C` (stereo in doubt; 14d) [listing 2 of 2 here], the Ratio turned out to be 14.

Take `COC(=O)C1C(c2ccc(Cl)c(Cl)c2)CC2C[C@@H](O)C1N2C` (stereo in doubt; 15a) [listing 2 of 2 here]: the Ratio turned out to be 20.

Take `COC(=O)C1C(c2ccc3ccccc3c2)CC2C[C@@H](O)C1N2C` (stereo in doubt; 15b) [listing 2 of 2 here]: the Ratio turned out to be 4.

As to `COC(=O)C1C(c2ccc(F)cc2)CC2C[C@@H](O)C1N2C` (stereo in doubt; 15c) [listing 2 of 2 here], the Ratio was more than 80.

Turning to `COC(=O)C1C(c2ccccc2)CC2C[C@@H](O)C1N2C` (stereo in doubt; 15d) [listing 2 of 2 here], the Ratio is more than 43.

`COC(=O)C1C(c2ccc(Cl)c(Cl)c2)CC2CCC1N2C` (stereo in doubt; 16a): the Ratio was determined as 73.

On to `COC(=O)C1C(c2ccc3ccccc3c2)CC2CCC1N2C` (stereo in doubt; 16b), for which the Ratio is 10.

Regarding `COC(=O)C1C(c2ccc(Cl)c(Cl)c2)CC2[C@@H](O)CC1N2C` (stereo in doubt; 17a) [listing 2 of 2 here], the Ratio stood at 238.

In the case of `COC(=O)C1C(c2ccc3ccccc3c2)CC2[C@@H](O)CC1N2C` (stereo in doubt; 17b) [listing 2 of 2 here], the Ratio came out at 6.

Turning to `COC(=O)C1C(c2ccc(F)cc2)CC2[C@@H](O)CC1N2C` (stereo in doubt; 17c) [listing 2 of 2 here], the Ratio stood at 8.

In the case of `COC(=O)C1C(c2ccccc2)CC2[C@@H](O)CC1N2C` (stereo in doubt; 17d) [listing 2 of 2 here], the Ratio is more than 3.

Consider `COC(=O)C1C(c2ccc(Cl)c(Cl)c2)CC2C[C@@H](O)C1N2C` (stereo in doubt; 18a) [listing 2 of 2 here], for which the Ratio turned out to be 1170.

Take `COC(=O)C1C(c2ccc3ccccc3c2)CC2C[C@@H](O)C1N2C` (stereo in doubt; 18b) [listing 2 of 2 here]: the Ratio turned out to be 34.

As for `COC(=O)C1C(c2ccc(F)cc2)CC2C[C@@H](O)C1N2C` (stereo in doubt; 18c) [listing 2 of 2 here], the Ratio was more than 120.

`COC(=O)C1C(c2ccccc2)CC2C[C@@H](O)C1N2C` (stereo in doubt; 18d) [listing 2 of 2 here]: the Ratio was more than 190.

As to `COC(=O)[C@H]1C(c2ccc(Cl)c(Cl)c2)CC2C[C@@H](O)[C@H]1N2C` (stereo in doubt; (1R)-15a) [listing 2 of 2 here], the Ratio is 0.05.

On to `COC(=O)[C@H]1C(c2ccc(Cl)c(Cl)c2)CC2C[C@@H](O)[C@H]1N2C` (stereo in doubt; (1R)-18a) [listing 2 of 2 here], for which the Ratio amounted to 11.
